≈ marks a conversion by molar mass, not a printed value.
Columns and labels:
[1] = system: Staphylococcus epidermidis; test: Antimicrobial activity against Staphylococcus epidermidis ATCC 12228 by broth microdilution method; assay type: functional
Procedure, shortened: (§1)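 Inocula were saline (0.85% NaCl) suspensions at 0.5 McFarland (150 × 10⁶ CFU/mL). Compounds were first screened by agar dilution on Mueller-Hinton agar, and active ones then went to broth microdilution. MIC is the lowest concentration inhibiting growth. The negative control was medium containing DMSO at the final concentration, without compound.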

Proteus mirabilis = test: Antimicrobial activity against Proteus mirabilis ATCC 12453 by broth microdilution method; assay type: functional; procedure, shortened: as §1
Staphylococcus aureus [2] = test: Antimicrobial activity against Staphylococcus aureus ATCC 25923 by broth microdilution method; assay type: functional; procedure, shortened: as §1
Micrococcus luteus [3] = test: Ratio of ciprofloxacin MIC to compound MIC for Micrococcus luteus ATCC 10240 by broth microdilution method; assay type: functional
Staphylococcus aureus [4] = test: Antimicrobial activity against methicillin-resistant Staphylococcus aureus 14001 by broth microdilution method; assay type: functional
Procedure, shortened: (§2)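 Inoculum in sterile saline (0.85% NaCl), adjusted to 0.5 McFarland (150 × 10⁶ CFU/mL). Compounds first screened by agar dilution on Mueller-Hinton agar, then titrated by broth microdilution. Medium with DMSO at the final concentration and no compound served as negative control. MIC is the lowest concentration inhibiting growth. MBC is the lowest concentration giving >99.9% reduction in CFU of the initial inoculum.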

Micrococcus luteus [5] = test: Antimicrobial activity against Micrococcus luteus ATCC 10240 by broth microdilution method; assay type: functional; procedure, shortened: as §1
Bacillus cereus = test: Antimicrobial activity against Bacillus cereus ATCC 10876 by broth microdilution method; assay type: functional; procedure, shortened: as §1
Bacillus subtilis = test: Antimicrobial activity against Bacillus subtilis ATCC 6633 by broth microdilution method; assay type: functional; procedure, shortened: as §1
Staphylococcus aureus [6] = test: Ratio of MBC to MIC for methicillin-resistant Staphylococcus aureus 14001 by broth microdilution method; assay type: functional; procedure, shortened: as §2
HEK293 = test: Cytotoxicity against HEK293 cells after 48 hrs by MTT assay; assay type: cell-based; details: Homo sapiens, HEK293, 48 h
Procedure, shortened: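 HEK-293 cells were seeded at 3 × 10⁵ cells/well and pre-incubated 24 h at 37 °C under 5% CO₂. Compounds came from 50 mg/mL DMSO stocks diluted in medium with 2% FBS, at final concentrations of 2–500. Exposure was 48 h at 37 °C with MTT formazan read on a plate reader. EC50 is growth inhibition relative to control cells, given as mean ± SD of three independent experiments.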

Escherichia coli = test: Antimicrobial activity against Escherichia coli ATCC 25922 by broth microdilution method; assay type: functional; procedure, shortened: as §1
Pseudomonas aeruginosa [7] = test: Antimicrobial activity against Pseudomonas aeruginosa ATCC 9027 by broth microdilution method; assay type: functional; procedure, shortened: as §1
Pseudomonas aeruginosa [8] = test: Ratio of ciprofloxacin MIC to compound MIC for Pseudomonas aeruginosa ATCC 9027 by broth microdilution method; assay type: functional
Staphylococcus aureus [9] = test: Ratio of ciprofloxacin MIC to compound MIC for Staphylococcus aureus ATCC 25923 by broth microdilution method; assay type: functional
Staphylococcus aureus [10] = test: Ratio of vancomycin MIC to compound MIC for methicillin-resistant Staphylococcus aureus 14001 by broth microdilution method; assay type: functional; procedure, shortened: as §2
[11] = Selectivity ratio of EC50 for HEK293 cells to MIC for methicillin-resistant Staphylococcus aureus 14001; assay type: functional
Procedure, shortened: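 HEK-293 cells grown at 37 °C in humidified 5% CO₂ with penicillin and […] streptomycin. Seeded at 3 × 10⁵ cells/well for 24 h. Compounds (50 mg/mL DMSO stock) were diluted in medium with 2% FBS to final 2–500 µg/mL and applied for 48 h at 37 °C. Read-out was MTT formazan. EC50 was taken relative to control-cell growth, mean ± SD of three independent experiments, then divided by the MRSA MIC.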

Staphylococcus aureus [12] = test: Ratio of ciprofloxacin MIC to compound MIC for methicillin-resistant Staphylococcus aureus 14001 by broth microdilution method; assay type: functional; procedure, shortened: as §2

Compound | MIC [1] [µM] | MIC (Proteus mirabilis) [µM] | MIC (Staphylococcus aureus [2]) [µM] | Ratio (Micrococcus luteus [3]) | MBC (Staphylococcus aureus [4]) [µM] | MIC (Staphylococcus aureus [4]) [µM] | MIC (Micrococcus luteus [5]) [µM] | MIC (Bacillus cereus) [µM] | MIC (Bacillus subtilis) [µM] | Ratio (Staphylococcus aureus [6]) | EC50 (HEK293) [µM] | MIC (Escherichia coli) [µM] | MIC (Pseudomonas aeruginosa [7]) [µM] | Ratio (Pseudomonas aeruginosa [8]) | Ratio (Staphylococcus aureus [9]) | Ratio (Staphylococcus aureus [10]) | Ratio [11] | Ratio (Staphylococcus aureus [12])
CCn1c(-c2cccc(Cl)c2)nn(CN2CCN(c3cc4c(cc3F)c(=O)c(C(=O)O)cn4C3CC3)CC2)c1=S | 0.84 (≈ 0.49 µg/mL) | 0.051 (≈ 0.0297 µg/mL) | 0.84 (≈ 0.49 µg/mL) | 7.5 | 0.84 (≈ 0.49 µg/mL) | 0.41 (≈ 0.239 µg/mL) | 0.84 (≈ 0.49 µg/mL) | 0.2 (≈ 0.117 µg/mL) | 0.1 (≈ 0.0583 µg/mL) | 2 | 39.7 | 0.051 (≈ 0.0297 µg/mL) | 0.41 (≈ 0.239 µg/mL) | – | – | – | – | –
CCCCn1c(-c2cccc(Cl)c2)nn(CN2CCN(c3cc4c(cc3F)c(=O)c(C(=O)O)cn4C3CC3)CC2)c1=S | 1.6 (≈ 0.978 µg/mL) | 0.098 (≈ 0.0599 µg/mL) | 3.19 (≈ 1.95 µg/mL) | – | 1.6 (≈ 0.978 µg/mL) | 1.6 (≈ 0.978 µg/mL) | 6.4 (≈ 3.91 µg/mL) | 0.39 (≈ 0.238 µg/mL) | 0.2 (≈ 0.122 µg/mL) | 1 | – | 0.098 (≈ 0.0599 µg/mL) | 0.8 (≈ 0.489 µg/mL) | – | – | – | – | –
CCCCCCn1c(-c2cccc(Cl)c2)nn(CN2CCN(c3cc4c(cc3F)c(=O)c(C(=O)O)cn4C3CC3)CC2)c1=S | 1.53 (≈ 0.978 µg/mL) | 0.19 (≈ 0.121 µg/mL) | 1.53 (≈ 0.978 µg/mL) | – | 3.05 (≈ 1.95 µg/mL) | 1.53 (≈ 0.978 µg/mL) | 3.05 (≈ 1.95 µg/mL) | 0.77 (≈ 0.492 µg/mL) | 0.19 (≈ 0.121 µg/mL) | 2 | – | 0.047 (≈ 0.03 µg/mL) | 0.77 (≈ 0.492 µg/mL) | – | – | – | – | –
O=C(O)c1cn(C2CC2)c2cc(N3CCN(Cn4nc(-c5cccc(O)c5)n(-c5cccc([N+](=O)[O-])c5)c4=S)CC3)c(F)cc2c1=O | 0.74 (≈ 0.487 µg/mL) | 0.023 (≈ 0.0151 µg/mL) | 0.74 (≈ 0.487 µg/mL) | – | 0.74 (≈ 0.487 µg/mL) | 0.36 (≈ 0.237 µg/mL) | 1.49 (≈ 0.98 µg/mL) | 0.18 (≈ 0.118 µg/mL) | 0.18 (≈ 0.118 µg/mL) | 2 | – | 0.023 (≈ 0.0151 µg/mL) | 0.18 (≈ 0.118 µg/mL) | 4 | – | – | – | –
O=C(O)c1cn(C2CC2)c2cc(N3CCN(Cn4nc(-c5cccc(O)c5)n(-c5cccc(I)c5)c4=S)CC3)c(F)cc2c1=O | 0.66 (≈ 0.487 µg/mL) | 0.041 (≈ 0.0303 µg/mL) | 0.66 (≈ 0.487 µg/mL) | – | 0.66 (≈ 0.487 µg/mL) | 0.66 (≈ 0.487 µg/mL) | 1.33 (≈ 0.982 µg/mL) | 0.16 (≈ 0.118 µg/mL) | 0.32 (≈ 0.236 µg/mL) | 1 | – | 0.041 (≈ 0.0303 µg/mL) | 0.081 (≈ 0.0598 µg/mL) | 8 | – | – | – | –
O=C(O)c1cn(C2CC2)c2cc(N3CCN(Cn4nc(-c5cccc(O)c5)n(-c5ccc(Cl)cc5Cl)c4=S)CC3)c(F)cc2c1=O | 0.35 (≈ 0.239 µg/mL) | 0.022 (≈ 0.015 µg/mL) | 0.35 (≈ 0.239 µg/mL) | – | 0.71 (≈ 0.484 µg/mL) | 0.35 (≈ 0.239 µg/mL) | 1.44 (≈ 0.981 µg/mL) | 0.18 (≈ 0.123 µg/mL) | 0.18 (≈ 0.123 µg/mL) | 2 | – | 0.044 (≈ 0.03 µg/mL) | 0.088 (≈ 0.06 µg/mL) | 8 | 8.5 | – | – | –
O=C(O)c1cn(C2CC2)c2cc(N3CCN(Cn4nc(-c5cccc(O)c5)n(-c5cc(Cl)cc(Cl)c5)c4=S)CC3)c(F)cc2c1=O | 0.35 (≈ 0.239 µg/mL) | 0.044 (≈ 0.03 µg/mL) | 0.72 (≈ 0.491 µg/mL) | – | 0.35 (≈ 0.239 µg/mL) | 0.088 (≈ 0.06 µg/mL) | 1.44 (≈ 0.981 µg/mL) | 0.18 (≈ 0.123 µg/mL) | 0.18 (≈ 0.123 µg/mL) | 4 | 53 | 0.022 (≈ 0.015 µg/mL) | 0.088 (≈ 0.06 µg/mL) | 8 | – | 8 | 600 | 17
O=C(O)c1cn(C2CC2)c2cc(N3CCN(Cn4ncn(-c5cccc(I)c5)c4=S)CC3)c(F)cc2c1=O | 6.05 (≈ 3.91 µg/mL) | 0.18 (≈ 0.116 µg/mL) | 12.1 (≈ 7.81 µg/mL) | – | 12.1 (≈ 7.81 µg/mL) | 6.05 (≈ 3.91 µg/mL) | 24.2 (≈ 15.6 µg/mL) | 3.02 (≈ 1.95 µg/mL) | 0.37 (≈ 0.239 µg/mL) | 2 | – | 0.093 (≈ 0.0601 µg/mL) | 1.52 (≈ 0.983 µg/mL) | – | – | – | – | –
Cc1nn(CN2CCN(c3cc4c(cc3F)c(=O)c(C(=O)O)cn4C3CC3)CC2)c(=S)n1-c1cccc(I)c1 | 23.7 (≈ 15.6 µg/mL) | 0.74 (≈ 0.489 µg/mL) | 23.7 (≈ 15.6 µg/mL) | – | 23.7 (≈ 15.6 µg/mL) | 23.7 (≈ 15.6 µg/mL) | 94.6 (≈ 62.5 µg/mL) | 1.48 (≈ 0.978 µg/mL) | 1.48 (≈ 0.978 µg/mL) | 1 | – | 0.36 (≈ 0.238 µg/mL) | 2.95 (≈ 1.95 µg/mL) | – | – | – | – | –
CCCc1nn(CN2CCN(c3cc4c(cc3F)c(=O)c(C(=O)O)cn4C3CC3)CC2)c(=S)n1-c1cccc(I)c1 | 90.8 (≈ 62.5 µg/mL) | 2.83 (≈ 1.95 µg/mL) | 90.8 (≈ 62.5 µg/mL) | – | 182 (≈ 125 µg/mL) | 182 (≈ 125 µg/mL) | 182 (≈ 125 µg/mL) | 22.7 (≈ 15.6 µg/mL) | 5.68 (≈ 3.91 µg/mL) | 1 | – | 0.71 (≈ 0.489 µg/mL) | 22.7 (≈ 15.6 µg/mL) | – | – | – | – | –

— ChEMBL document CHEMBL2311311, “Synthesis and in vitro activity of 1,2,4-triazole-ciprofloxacin hybrids against drug-susceptible and drug-resistant bacteria” (Eur J Med Chem, 2013)
